From ChEMBL document CHEMBL1781899, “Synthesis of N-substituted 2-[(1E)-alkenyl]-4-(1H)-quinolone derivatives as antimycobacterial agents against non-tubercular mycobacteria” (Eur J Med Chem, 2011)
Values after ≈ are worked out from the molar mass of the structure shown.

Assays:
[1] = Cytotoxicity against human MRC5 cells assessed as cell viability at 0.12 uM after 72 hrs by XTT proliferation assay; assay type: cell-based; settings: read-out: Activity
[2] = system: Mycolicibacterium smegmatis; test: Antimycobacterial activity against Mycobacterium smegmatis ATCC 14468 after 3 days by MTT assay; assay type: functional; settings: ATCC 14468, 72 h
[3] = Cytotoxicity against human MRC5 cells assessed as cell viability at 30 uM after 72 hrs by XTT assay; assay type: cell-based; settings: read-out: Activity
Procedure, shortened: (§1)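 MRC-5 cells seeded at 5 × 10^4 cells/well and grown 24 h in MEM. Compounds came from fresh ethanol stocks; solvent control was 0.1% ethanol. 72 h exposure at 37 °C, 5% CO2. XTT plus electron-coupling reagent (50:1) added for 4 h. Viability expressed as % of solvent control, triplicate on at least two plates (n = 6), mean ± SEM.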

[4] = Cytotoxicity against human MRC5 cells assessed as cell viability at 100 uM after 72 hrs by XTT assay; assay type: cell-based; settings: read-out: Activity; procedure, shortened: as §1
[5] = system: Mycolicibacterium phlei; test: Antimycobacterial activity against Mycobacterium phlei ATCC 11758 after 3 days by MTT assay; assay type: functional; settings: ATCC 11758, 72 h
[6] = system: Mycolicibacterium fortuitum; test: Antimycobacterial activity against Mycobacterium fortuitum ATCC 6841 after 3 days by MTT assay; assay type: functional; settings: ATCC 6841, 72 h
[7] = system: Mycolicibacterium smegmatis; test: Antimycobacterial activity against Mycobacterium smegmatis mc2155 after 3 days by MTT assay; assay type: functional; settings: mc2155, 72 h
Procedure, shortened: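 Broth microdilution MIC. Inoculum grown on Columbia blood agar with 7% defibrinated horse blood, suspended in 0.9% NaCl to 5 × 10^5 cells/mL. Sterile, growth and isoniazid controls were included. Incubated 3 days at 37 °C; methanolic MTT added, dark violet indicating growth. Tests repeated three times.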

`CC[C@]1(O)C[C@@H]2CN(CCc3c([nH]c4ccccc34)[C@@](C(=O)OC)(c3cc4c(cc3OC)N(C)[C@H]3[C@@](O)(C(=O)OC)[C@H](OC(C)=O)[C@]5(CC)C=CCN6CC[C@]43[C@@H]65)C2)C1` [VINBLASTINE] showed a viability at 72 h, 0.12 µM [1] of 60.1%.
`CCCCCCC/C=C/c1cc(=O)c2ccccc2n1CC` gave an MIC [2] of 8 µg/mL (≈ 26.9 µM), a viability at 72 h, 30 µM [3] of 96.6% and a viability at 72 h, 100 µM [4] of 52.6%.
Work on `CCCCCCCCCCCC/C=C/c1cc(=O)c2ccccc2n1CCC` yielded an MIC [2] of 16 µg/mL (≈ 41.9 µM), a viability at 72 h, 30 µM [3] of 42.6% and a viability at 72 h, 100 µM [4] of 0.72%.
`CCCCCCCCCC/C=C/c1cc(=O)c2ccccc2n1CCCC` gave an MIC [2] of 4 µg/mL (≈ 10.9 µM), a viability at 72 h, 30 µM [3] of 42.4% and a viability at 72 h, 100 µM [4] of 0.45%.
Work on `CCCCCCCCC/C=C/c1cc(=O)c2ccccc2n1CCCCC` yielded an MIC [2] of 4 µg/mL (≈ 10.9 µM), a viability at 72 h, 30 µM [3] of 41.6% and a viability at 72 h, 100 µM [4] of 0.38%.
`NNC(=O)c1ccncc1` [ISONIAZID] gave an MIC [2] of 4 µg/mL (≈ 29.2 µM), an MIC [5] of 16 µg/mL (≈ 117 µM) and an MIC [6] of 1 µg/mL (≈ 7.29 µM). For the same compound, the MIC [7] was 4 µg/mL (≈ 29.2 µM).
For `CCCCCCCCCCCC/C=C/c1cc(=O)c2ccccc2n1CCCC`, the MIC [2] was 128 µg/mL (≈ 324 µM), the viability at 72 h, 30 µM [3] was 10.9% and the viability at 72 h, 100 µM [4] was 0.51%.
`C#CCn1c(/C=C/CCCCCCCCCCCC)cc(=O)c2ccccc21` showed an MIC [2] of 128 µg/mL (≈ 339 µM), a viability at 72 h, 30 µM [3] of 100% and a viability at 72 h, 100 µM [4] of 10%.
`O=C(O)c1cn(C2CC2)c2cc(N3CCNCC3)c(F)cc2c1=O` [CIPROFLOXACIN] showed an MIC [2] of 0.125 µg/mL (≈ 0.377 µM).
In the case of `C=CCn1c(/C=C/CCCCCCCC)cc(=O)c2ccccc21`, the MIC [2] is reported as 2 µg/mL (≈ 6.18 µM), the viability at 72 h, 30 µM [3] is reported as 33% and the MIC [5] is reported as 2 µg/mL (≈ 6.18 µM). For the same compound, the MIC [6] was 4 µg/mL (≈ 12.4 µM), the viability at 72 h, 100 µM [4] was 0.63% and the MIC [7] was 1 µg/mL (≈ 3.09 µM).
For `C#CCn1c(/C=C/CCCCCCC)cc(=O)c2ccccc21`, the MIC [2] was 2 µg/mL (≈ 6.51 µM), the viability at 72 h, 30 µM [3] was 71.1% and the MIC [5] was 4 µg/mL (≈ 13 µM). For the same compound, the MIC [6] was 32 µg/mL (≈ 104 µM), the viability at 72 h, 100 µM [4] was 63.9% and the MIC [7] was 2 µg/mL (≈ 6.51 µM).
`CCCCCCC/C=C/c1cc(=O)c2ccccc2n1CCC` gave an MIC [2] of 4 µg/mL (≈ 12.8 µM), a viability at 72 h, 30 µM [3] of 32.9% and a viability at 72 h, 100 µM [4] of 7.4%.
`C=CCn1c(/C=C/CCCCCCCCCCC)cc(=O)c2ccccc21` showed an MIC [2] of 4 µg/mL (≈ 10.9 µM), a viability at 72 h, 30 µM [3] of 17.9% and a viability at 72 h, 100 µM [4] of 1.06%.
For `C=CCn1c(/C=C/CCCCCCCCCCCC)cc(=O)c2ccccc21`, the MIC [2] was 16 µg/mL (≈ 42.2 µM), the viability at 72 h, 30 µM [3] was 98.2% and the viability at 72 h, 100 µM [4] was 0.7%.
Work on `C#CCn1c(/C=C/CCCCCCCCC)cc(=O)c2ccccc21` yielded an MIC [2] of 4 µg/mL (≈ 11.9 µM), a viability at 72 h, 30 µM [3] of 92.3% and a viability at 72 h, 100 µM [4] of 26.3%.
With `C#CCn1c(/C=C/CCCCCCCC)cc(=O)c2ccccc21` the MIC [2] was 16 µg/mL (≈ 49.8 µM), the viability at 72 h, 30 µM [3] was 43.6% and the viability at 72 h, 100 µM [4] was 0.4%.
With `C#CCn1c(/C=C/CCCCCCCCCC)cc(=O)c2ccccc21` the MIC [2] was 64 µg/mL (≈ 183 µM), the viability at 72 h, 30 µM [3] was 40.7% and the viability at 72 h, 100 µM [4] was 0.64%.
For `C=CCn1c(/C=C/CCCCCCC)cc(=O)c2ccccc21`, the MIC [2] was 8 µg/mL (≈ 25.9 µM), the viability at 72 h, 30 µM [3] was 10.1% and the viability at 72 h, 100 µM [4] was 0.53%.
`CCCCCCCCCCC/C=C/c1cc(=O)c2ccccc2n1CCCCC` showed an MIC [2] of 128 µg/mL (≈ 324 µM), a viability at 72 h, 30 µM [3] of 11.7% and a viability at 72 h, 100 µM [4] of 0.25%.
Compound `CC[C@@H](CO)NCCN[C@@H](CC)CO` [ETHAMBUTOL] has an MIC [2] of 2 µg/mL (≈ 9.79 µM), an MIC [5] of 4 µg/mL (≈ 19.6 µM) and an MIC [6] of 16 µg/mL (≈ 78.3 µM). It also gave an MIC [7] of 4 µg/mL (≈ 19.6 µM).
`CCCCCCCC/C=C/c1cc(=O)c2ccccc2n1CC` gave an MIC [2] of 4 µg/mL (≈ 12.8 µM), a viability at 72 h, 30 µM [3] of 39.2% and a viability at 72 h, 100 µM [4] of 0.53%.
`CCCCCCCC/C=C/c1cc(=O)c2ccccc2n1CCC` gave an MIC [2] of 2 µg/mL (≈ 6.14 µM), a viability at 72 h, 30 µM [3] of 56.1% and an MIC [5] of 2 µg/mL (≈ 6.14 µM). The MIC [6] was 2 µg/mL (≈ 6.14 µM), the viability at 72 h, 100 µM [4] was 0.5% and the MIC [7] was 2 µg/mL (≈ 6.14 µM).
Work on `CCCCCCCCCC/C=C/c1cc(=O)c2ccccc2n1CCCCC` yielded an MIC [2] of 8 µg/mL (≈ 21 µM), a viability at 72 h, 30 µM [3] of 31.6% and a viability at 72 h, 100 µM [4] of 0.25%.
For `CCCCCCCC/C=C/c1cc(=O)c2ccccc2n1CCCCC`, the MIC [2] was 2 µg/mL (≈ 5.66 µM), the viability at 72 h, 30 µM [3] was 61.7% and the MIC [5] was 4 µg/mL (≈ 11.3 µM). It also gave an MIC [6] of 4 µg/mL (≈ 11.3 µM), a viability at 72 h, 100 µM [4] of 0.46% and an MIC [7] of 1 µg/mL (≈ 2.83 µM).
